Measurements collected from several papers.
Protocols differ between the studies behind these lines.
Target: Aurora kinase B (AURKB, Homo sapiens, UniProt Q96GD4)
Observed: enzyme activity

O=c1cc(-c2cccc3c2Sc2ccccc2S3)oc(N2CCOCC2)c1  remaining activity (inhibitor; 0.5 µM): 95.8%
Cc1ccc(C(=O)Nc2ccc(CN3CCN(C)CC3)c(C(F)(F)F)c2)cc1C#Cc1cnc2cccnn12  remaining activity (inhibitor; 23.5 nM): 84%
Nc1nc(NC2CCCCC2)sc1C(=O)c1ccccc1  remaining activity (inhibitor; 10 µM): 75%
Cc1nn(CC(F)(F)F)cc1Nc1nccc(NCCCNC(=O)C2CCC2)n1  remaining activity (inhibitor, radiometric; 1 µM): 90%
Nc1ncnc2occ(-c3ccc(NC(=O)Nc4cc(C(F)(F)F)ccc4F)cc3)c12  remaining activity (inhibitor; 20 µM): 0.1%
Cn1c(=O)n(-c2ccc(C(C)(C)C#N)cc2)c2c3cc(-c4cnc5ccccc5c4)ccc3ncc21  remaining activity (inhibitor; 10 µM): 101%
CC(C)(C)c1nc2c(s1)c1nc(N)ncc1c1ccc(NS(=O)(=O)c3c(F)cccc3F)c(F)c12  remaining activity (inhibitor, radiometric; 1 µM): 90%
Cc1nn(CC(F)(F)F)cc1Nc1nccc(NCCc2cnc[nH]2)n1  remaining activity (inhibitor, radiometric; 1 µM): 71%
Cc1ccc(Nc2nccc(N(C)c3ccc4c(C)n(C)nc4c3)n2)cc1S(N)(=O)=O  remaining activity (inhibitor; 0.5 µM): 64.6%
O=C(Nc1cnn(-c2csc(C(=O)NC3COC3)c2)c1)Nc1c(F)cccc1Cl  remaining activity (inhibitor; 5 µM): 69.8%
Cc1nn(CC(F)(F)F)cc1Nc1ncc(C2CC2)c(NCc2ccc(S(N)(=O)=O)cc2)n1  remaining activity (inhibitor, radiometric; 1 µM): 102%
Oc1cccc(-c2nc(N3CCOCC3)c3oc4ncccc4c3n2)c1  remaining activity (inhibitor; 10 µM): 95%
COc1cc(Nc2cnc(C#N)c(O[C@H](C)CN(C)C)n2)ncc1-c1cnn(C)c1  remaining activity (inhibitor, radiometric; 1 µM): 42%
Cc1nn(CC(F)(F)F)cc1Nc1ncc(Br)c(NCc2ccc(S(N)(=O)=O)cc2)n1  remaining activity (inhibitor, radiometric; 1 µM): 87%
COc1cc(Cl)c(C(=O)N[C@@H](CN[C@H]2CC[C@@H](N)CC2)Cc2ccc(C#N)cc2)cc1-c1ccc(CN[C@H](C)c2ccc(C)cc2)o1  remaining activity (inhibitor; 1 µM): 96%
CN1CCc2cc(Nc3ncc(C4CC4)c(NCCCNC(=O)C4CCC4)n3)ccc2C1  remaining activity (inhibitor, radiometric; 1 µM): 8%
CS(=O)(=O)CCNCc1ccc(-c2ccc3ncnc(Nc4ccc(OCc5cccc(F)c5)c(Cl)c4)c3c2)o1  remaining activity (0.5 µM): 98.4%
O=C(Nc1cnn(-c2csc(C(=O)NC3COC3)c2)c1)Nc1ccccc1Cl  remaining activity (inhibitor; 5 µM): 93%
NS(=O)(=O)c1ccc(CNc2ccnc(Nc3cccc(NC(=O)N4CCCC4)c3)n2)cc1  remaining activity (inhibitor, radiometric; 1 µM): 53%
